37 sequences from the array DNA melting data of Ke et al. (doi:10.1101/2024.01.08.574731) can be followed below.

Data set [1] is described as follows: folding enthalpy; higher = less favourable; fluorescence melt of hairpins on a sequencing array, two-state fit. Particulars: sodium 0.088 M. The essentials: (§1)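 Cy3 fluorescence of library hairpins on a sequenced MiSeq flow cell, with annealed Cy3 and quencher oligos, was imaged in 50 mM Na-HEPES pH 8.0, 25 mM NaCl in 2.5 °C steps up to 60 °C. Signals were normalised to pre-quench Cy3 and to control variants. Melting temperature and folding enthalpy came from bootstrapped two-state fits, inverse-variance combined over four replicates. Fitted temperatures were raised by 9.35 °C to match UV melts.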

The nature of data set [2]: melting temperature; fluorescence melt of hairpins on a sequencing array, two-state fit, raised by 9.35 °C to match UV melts. To be noted: sodium 0.088 M. The essentials: as §1

On to GCCTGAGGAAACTCGGGC (((.(((....))).))), for which the folding enthalpy in data set [1] was -40.8 kcal/mol. Moreover, the Tm in data set [2] is 57.4 °C.

Take GAGGTAGGAAACTACTTC ((.((((....)))).)): in data set [1], the folding enthalpy is -30.1 kcal/mol. Moreover, the Tm in data set [2] was 32.5 °C.

Turning to GGGAAACGAAAGTTCCCC (((.(((....))).))), the folding enthalpy in data set [1] is -30.6 kcal/mol. In data set [2], the Tm was determined as 51 °C.

In the case of GCATAAGAAATTATGC ((((((....)))))), the folding enthalpy in data set [1] is -28.6 kcal/mol. Also, the Tm in data set [2] was determined as 46.3 °C.

Take GCGCTTCCGAAAGGACGC (((..(((....)))))): the folding enthalpy in data set [1] is -20.3 kcal/mol. Moreover, the Tm in data set [2] worked out at 52 °C.

Take GCGGACACCGC ((((...)))): the folding enthalpy in data set [1] was -26.3 kcal/mol. Besides, in data set [2], the Tm came out at 56.2 °C.

Turning to GAACCCCGAAAGGGCTTC (((.(((....))).))), the folding enthalpy in data set [1] is -15.3 kcal/mol. For the same sequence, the Tm in data set [2] was 34.3 °C.

Turning to GTTTAGGAAACTAAAC ((((((....)))))), the folding enthalpy in data set [1] is -30.6 kcal/mol. For the same sequence, the Tm in data set [2] turned out to be 44.7 °C.

As for GATCGATGCTTCGATC ((((((....)))))), the folding enthalpy in data set [1] was -41.9 kcal/mol. Also, in data set [2], the Tm stood at 54.9 °C.

GCGATGCGAAAGCATTGC ((.((((....)))).)): the folding enthalpy in data set [1] was -43.9 kcal/mol. Also, the Tm in data set [2] worked out at 68.7 °C.

As to GGACAACCGAAAGGTTCC (((..(((....)))))), the folding enthalpy in data set [1] was -10.9 kcal/mol. Also, the Tm in data set [2] was 29.4 °C.

Regarding GATGTAGGAAACTATATC (((.(((....))).))), the folding enthalpy in data set [1] was -28.5 kcal/mol. For the same sequence, in data set [2], the Tm worked out at 33.1 °C.

As for GGACGTGGAAACGCGTCC (((((.(....).))))), the folding enthalpy in data set [1] was -45.2 kcal/mol. Moreover, the Tm in data set [2] was found to be 61.9 °C.

Consider ATTGCGAAAGCAAT (((((....))))), for which the folding enthalpy in data set [1] is -17.5 kcal/mol. For the same sequence, in data set [2], the Tm came out at 57.6 °C.

Take GCCAAGGAAACTTGGC ((((((....)))))): the folding enthalpy in data set [1] is -38.2 kcal/mol. The Tm in data set [2] was found to be 62.9 °C.

GGTCGAGGAAACTTGACC ((((.((....)).)))): the folding enthalpy in data set [1] is -32 kcal/mol. Also, the Tm in data set [2] came out at 51.9 °C.

Turning to GGGGACGGAAACATCCCC (((((.(....).))))), in data set [1], the folding enthalpy was -32.8 kcal/mol. The Tm in data set [2] was found to be 47 °C.

Take GGAGGTGGAAACGTCTCC ((((..(....)..)))): in data set [1], the folding enthalpy was -18.4 kcal/mol. Further, the Tm in data set [2] was 35.9 °C.

For GATCATTAGAATGATC ((((((....)))))), in data set [1], the folding enthalpy was -28.6 kcal/mol. Also, the Tm in data set [2] was determined as 45.8 °C.

In the case of GTGTGACGAAAGTCCCAC (((.(((....))).))), in data set [1], the folding enthalpy was -25 kcal/mol. In addition, the Tm in data set [2] amounted to 50.5 °C.

Turning to GGCTTCGAAAGAACCGCC ((((((....)))..))), in data set [1], the folding enthalpy is -21.1 kcal/mol. The Tm in data set [2] came to 47.4 °C.

With GCGCTGCCGAAAGGCCGC (((..(((....)))))), in data set [1], the folding enthalpy was -17.8 kcal/mol. In addition, in data set [2], the Tm was 58.5 °C.

As to GGATCGGGAAACTGGTCC (((.(.(....).).))), the folding enthalpy in data set [1] is -30.4 kcal/mol. In addition, the Tm in data set [2] came out at 39.2 °C.

As to GCATAACGAAAGTTGTGC (((.(((....))).))), the folding enthalpy in data set [1] is -54.7 kcal/mol. Moreover, in data set [2], the Tm was found to be 54.7 °C.

Consider GTTTCCGAAAGGATGAAC ((((((....)))..))), for which the folding enthalpy in data set [1] was -8.12 kcal/mol. For the same sequence, the Tm in data set [2] was 25.8 °C.

As to GATCATTCTTATGATC ((((((....)))))), the folding enthalpy in data set [1] is -40.9 kcal/mol. Further, the Tm in data set [2] was found to be 48.6 °C.

With GTGAGGGCGAAAGCCCAC (((..(((....)))))), the folding enthalpy in data set [1] was -11.6 kcal/mol. Besides, the Tm in data set [2] was 46.5 °C.

In the case of GGTATAGAAATATACC ((((((....)))))), the folding enthalpy in data set [1] was -26.4 kcal/mol. The Tm in data set [2] stood at 41.9 °C.

Turning to GGGTGCGAAAGCATCCC ((((((....))).))), the folding enthalpy in data set [1] was -18.5 kcal/mol. In data set [2], the Tm turned out to be 65.2 °C.

With GTTGGTGGAAACATCAAC ((((.((....)).)))), the folding enthalpy in data set [1] is -37.8 kcal/mol. Besides, the Tm in data set [2] amounted to 46.5 °C.

With GCAAGTGGAAACACTCGC ((.((((....)))).)), the folding enthalpy in data set [1] was -25.4 kcal/mol. Further, the Tm in data set [2] turned out to be 44.3 °C.

GTACTCGAAAGAGGTAC ((((((....))).))): in data set [1], the folding enthalpy is -21.1 kcal/mol. In addition, the Tm in data set [2] stood at 42.7 °C.

Consider GACAATGCGAAAGCAGTC (((..(((....)))))), for which, in data set [1], the folding enthalpy is -14 kcal/mol. Also, the Tm in data set [2] was determined as 40.4 °C.

For the sequence GGGCATGGAAACGTGCCC (((((.(....).))))), the folding enthalpy in data set [1] is -50.3 kcal/mol. Moreover, the Tm in data set [2] stood at 60 °C.

For the sequence GTACAGACGAAAGTCTAC (((..(((....)))))), in data set [1], the folding enthalpy was -11.5 kcal/mol. In addition, the Tm in data set [2] amounted to 29.8 °C.

GCCTGGCGAAAGCTTGGC (((..((....))..))): the folding enthalpy in data set [1] was -26.5 kcal/mol. The Tm in data set [2] came out at 59.4 °C.

Consider GTGGCCGGAAACGGCTGC (..((((....))))..), for which the folding enthalpy in data set [1] is -13 kcal/mol. In addition, in data set [2], the Tm turned out to be 51.9 °C.
